Laboratory results taken from ChEMBL document CHEMBL1129970, “Biologically active conformer of the effector region of human C5a and modulatory effects of N-terminal receptor binding determinants on activity” (J Med Chem, 1997).

Assays:
[1] = species on record: Homo sapiens; assay: Relative potency of peptide for human fetal artery was determined; type: functional
How it was run: (§1)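 Human fetal artery smooth muscle contraction; full dose–response curves for recombinant human C5a or each peptide in the same tissue preparation. EC50 is the concentration giving 50% of the maximal response, read relative to the C5a maximum. pD2 = −log EC50 (M), averaged per peptide ± SE. Log potency ratio pD2(C5a) − pD2(peptide) is computed within each experiment. Relative potency = antilog(−Δ) × 100.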

[2] = species on record: Homo sapiens; assay: Spasmogenic activity was measured by the ability to induce smooth muscle contraction in human fetal artery; type: functional, Muscle tissue; how it was run: as §1
[3] = species on record: Homo sapiens; assay: Tested for the ability to stimulate beta-glucuronidase release from human polymorphonuclear cells (PMN) (n=4); type: functional
How it was run: (§2)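 Human PMNs pretreated with cytochalasin B (5 μg/mL, 10 min, 37 °C), then 10⁶ cells stimulated for 60 min at 37 °C. β-Glucuronidase in the supernatant is assayed with 0.01 M p-nitrophenyl β-D-glucuronide (0.1 M acetate, pH 4, 18 h) in triplicate. Reaction stopped with glycine pH 10 and read at 415 nm. pD2 is taken from dose–response curves against the C5a EC50. Efficacy is given relative to C5a maximum (100%).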

[4] = species on record: Homo sapiens; assay: Relative potency of peptide to stimulate beta-glucuronidase release from human polymorphonuclear cells (PMN) (n=4); type: functional; how it was run: as §2
[5] = species on record: Homo sapiens; assay: Log potency ratio [log IC50(C5a)-log IC50(peptide)] was determined in human polymorphonuclear cells (PMN) (n=3); type: functional
How it was run: (§3)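 Competition binding on freshly isolated intact human PMNs (0.25 × 10⁶) with 20 pM [¹²⁵I]C5a plus unlabeled C5a or peptide. Buffer is 50 mM HEPES, 1 mM CaCl₂, 5 mM MgCl₂, 0.5% BSA. Incubation 60 min at 4 °C, then filtration, ice-cold washes and gamma counting, triplicates. Nonspecific binding defined with 1 mM peptide or 100 nM C5a. Relative affinity = antilog[−(log IC50 C5a − log IC50 peptide)] × 100. The potency/binding ratio is EC50 divided by the binding IC50.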

[6] = species on record: Homo sapiens; assay: Log potency ratio [pD2(C5a)-pD2(peptide)] was determined for human polymorphonuclear cells (PMN) (n=4); type: functional; how it was run: as §2
[7] = species on record: Homo sapiens; assay: Relative affinity for PMN receptor (n=3); type: functional; how it was run: as §3
[8] = species on record: Homo sapiens; assay: Maximum efficacy relative to C5a (100%) for human polymorphonuclear cells (PMN) was determined (n=4); type: functional; how it was run: as §2
[9] = species on record: Homo sapiens; assay: (§4) Selectivity of peptide was determined from antilog[pD2(fetal artery)-pD2 (PMN enzyme release)] (n=10); type: functional
How it was run: (§5)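 Selectivity = antilog[pD2(fetal artery) − pD2(PMN β-glucuronidase release)]. pD2 values come from full dose–response curves in each assay, each generated alongside C5a.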

[10] = species on record: Homo sapiens; assay: Log potency ratio [pD2(C5a)-pD2(peptide)] was determined in human fetal artery; type: functional; how it was run: as §1
[11] = species on record: Homo sapiens; assay: Ratio of concentration agonist potency (EC50) to concentration inhibiting [125I]C5a binding (n=3); type: functional; how it was run: as §3
[12] = species on record: Homo sapiens; assay: Log potency ratio [pD2(C5a)-pD2(peptide)] was determined in human polymorphonuclear cells (PMN) (n=4); type: functional; how it was run: as §2
[13] = as §4; type: functional; how it was run: as §5
[14] = species on record: Homo sapiens; assay: Log potency ratio [pD2(C5a)-pD2(peptide)] was determined in human polymorphonuclear cells (PMN) (n=5); type: functional; how it was run: as §2
[15] = species on record: Homo sapiens; assay: Relative potency of peptide to stimulate beta-glucuronidase release from human polymorphonuclear cells (PMN) (n=5); type: functional; how it was run: as §2
[16] = species on record: Homo sapiens; assay: Tested for the ability to stimulate beta-glucuronidase release from human polymorphonuclear cells (PMN) (n=5); type: functional; how it was run: as §2
[17] = species on record: Homo sapiens; assay: Maximum efficacy relative to C5a (100%) for human polymorphonuclear cells (PMN) was determined (n=5); type: functional; how it was run: as §2
[18] = Selectivity of peptide was determined from antilog[pD2(fetal artery)-pD2 (PMN enzyme release)] (n=11); type: functional; how it was run: as §5
[19] = Selectivity of peptide was determined from antilog[pD2(fetal artery)-pD2 (PMN enzyme release)] (n=12); type: functional; how it was run: as §5
[20] = species on record: Homo sapiens; assay: Effective concentration to induce smooth muscle contraction in human fetal artery; type: functional; conditions: Muscle tissue; how it was run: as §1
[21] = species on record: Homo sapiens; assay: Effective concentration to stimulate beta-glucuronidase release from human polymorphonuclear cells (PMN) (n=4); type: functional; how it was run: as §2

| Structure (SMILES) | Potency [1] [%] | pD2 [2] | pD2 [3] | Potency [4] [%] | C5a max [8] [%] | Mean log concentration ratio [10] | Mean log concentration ratio [12] | also measured |
| --- | --- | --- | --- | --- | --- | --- | --- | --- |
| CSCC[C@H](NC(=O)[C@@H]1CCCN1C(=O)[C@H](CCCCN)NC(=O)[C@H](Cc1ccccc1)NC(=O)[C@H](CO)NC(=O)[C@H](Cc1ccc(O)cc1)NC(=O)CCCCCN)C(=O)N1CCC[C@H]1C(=O)N[C@@H](CC(C)C)C(=O)N[C@H](C)C(=O)N[C@@H](CCCN=C(N)N)C(=O)O | 16 | 7.16 | 5.51 | 1.2 | 180 | 0.79 |  | Mean log concentration ratio [5]: 4.33; Mean log concentration ratio [6]: 1.9; C5a affinity [7]: 0.005%; Selectivity [9]: 45; Ratio [11]: 0.6 |
| CSCC[C@H](NC(=O)[C@@H]1CCCN1C(=O)[C@H](CCCCN)NC(=O)[C@H](Cc1ccccc1)NC(=O)[C@H](CO)NC(=O)[C@H](Cc1ccc(O)cc1)NC(=O)[C@H](CCCCN)NC(=O)CNC(=O)[C@H](CCCCN)NC(=O)CNC(=O)[C@@H](N)CCCCN)C(=O)N1CCC[C@H]1C(=O)N[C@@H](CC(C)C)C(=O)N[C@H](C)C(=O)N[C@@H](CCCN=C(N)N)C(=O)O [listing 1 of 2 here] | 6.2 | 6.81 | 5.4 | 0.9 | 198 | 1.2 | 2.05 | Selectivity [13]: 26 |
| CSCC[C@H](NC(=O)[C@@H]1CCCN1C(=O)[C@H](CCCCN)NC(=O)[C@H](Cc1ccccc1)NC(=O)[C@H](CO)NC(=O)[C@H](Cc1ccc(O)cc1)NC(=O)CCCCCNC(=O)[C@H](Cc1c[nH]c2ccccc12)NC(=O)[C@@H](N)CCCCN)C(=O)N1CCC[C@H]1C(=O)N[C@@H](CC(C)C)C(=O)N[C@H](C)C(=O)N[C@@H](CCCN=C(N)N)C(=O)O | 14 | 7.11 |  |  |  | 0.86 |  | Mean log concentration ratio [14]: 1.72; Potency [15]: 1.9%; pD2 [16]: 5.6; C5a max [17]: 134%; Selectivity [18]: 32 |
| CSCC[C@H](NC(=O)[C@@H]1CCCN1C(=O)[C@H](CCCCN)NC(=O)[C@H](Cc1ccccc1)NC(=O)[C@H](CO)NC(=O)[C@H](Cc1ccc(O)cc1)NC(=O)CCCCCNC(=O)[C@H](CCCCN)NC(=O)CNC(=O)[C@H](CCCCN)NC(=O)CNC(=O)[C@@H](N)CCCCN)C(=O)N1CCC[C@H]1C(=O)N[C@@H](CC(C)C)C(=O)N[C@H](C)C(=O)N[C@@H](CCCN=C(N)N)C(=O)O | 10 | 6.98 | 5.18 | 0.6 | 173 | 0.99 | 2.2 | Selectivity [19]: 63 |
| CSCC[C@H](NC(=O)[C@@H]1CCCN1C(=O)[C@H](CCCCN)NC(=O)[C@H](Cc1ccccc1)NC(=O)[C@H](CO)NC(=O)[C@H](Cc1ccc(O)cc1)NC(=O)CCCCCNC(=O)[C@H](CCCCN)NC(=O)CNC(=O)[C@@H](N)CCCCN)C(=O)N1CCC[C@H]1C(=O)N[C@@H](CC(C)C)C(=O)N[C@H](C)C(=O)N[C@@H](CCCN=C(N)N)C(=O)O [listing 1 of 2 here] | 11 | 6.98 | 5.31 | 1 | 156 | 0.97 | 1.99 | Selectivity [13]: 47 |
| CSCC[C@H](NC(=O)[C@@H]1CCCN1C(=O)[C@H](CCCCN)NC(=O)[C@H](Cc1ccccc1)NC(=O)[C@H](CO)NC(=O)[C@H](Cc1ccc(O)cc1)NC(=O)[C@H](CCCCN)NC(=O)CNC(=O)[C@H](CCCCN)NC(=O)CNC(=O)[C@@H](N)CCCCN)C(=O)N1CCC[C@H]1C(=O)N[C@@H](CC(C)C)C(=O)N[C@H](C)C(=O)N[C@@H](CCCN=C(N)N)C(=O)O [listing 2 of 2 here] |  |  |  |  |  |  |  | EC50 [20]: 200 nM; EC50 [21]: 3.9 µM |
| CSCC[C@H](NC(=O)[C@@H]1CCCN1C(=O)[C@H](CCCCN)NC(=O)[C@H](Cc1ccccc1)NC(=O)[C@H](CO)NC(=O)[C@H](Cc1ccc(O)cc1)NC(=O)CCCCCNC(=O)[C@H](CCCCN)NC(=O)CNC(=O)[C@@H](N)CCCCN)C(=O)N1CCC[C@H]1C(=O)N[C@@H](CC(C)C)C(=O)N[C@H](C)C(=O)N[C@@H](CCCN=C(N)N)C(=O)O [listing 2 of 2 here] |  |  |  |  |  |  |  | EC50 [20]: 100 nM; EC50 [21]: 4.9 µM |
